Activity calls are given as the source filed them.
Tests used:
Bos taurus = species: Bos taurus; assay: Displacement of [3H]Ro151788 from GABA(A)/BzR in bovine cerebral cortex membrane at 10 uM; type: cell membranes
In short: (§1)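 Bovine cerebral cortex membranes in 50 mM Tris-citrate pH 7.4; [3H]flumazenil displacement. Compounds first tested at a fixed 10 µM; Ki determined only when inhibition exceeded 80%, using at least six concentrations. Five experiments run in triplicate; IC50 obtained by iterative curve fitting and converted to Ki with the Cheng–Prusoff equation.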

Mus musculus [1] = assay: Antihyperalgesic activity against streptozotocin-induced hyperalgesia in Swiss albino mouse […] assessed as licking latency time at 30 mg/kg, po after 60 mins by hot plate test (reference value: 10.4 +/- 0.8 secs); type: functional
Mus musculus [2] = assay: Antihyperalgesic activity Swiss albino mouse […] assessed as licking latency time at 30 mg/kg, po after 60 mins by hot plate test (reference value: 14.9 +/- 1.1 secs); type: functional
In short: (§2)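 Hot plate at 52.5 ± 0.1 °C in non-diabetic male Swiss mice. Latency to licking of fore or hind paws was timed before dosing and every 15 min up to 60 min after oral dosing. Mice with pretest latencies below 12 s or above 18 s were excluded. Cut-off was 45 s.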

Mus musculus [3] = assay: Antihyperalgesic activity against streptozotocin-induced hyperalgesia in Swiss albino mouse […] assessed as licking latency time at 30 mg/kg, po after 45 mins by hot plate test (reference value: 10.4 +/- 0.8 secs); type: functional
Mus musculus [4] = assay: Antihyperalgesic activity Swiss albino mouse […] assessed as licking latency time at 30 mg/kg, po after 45 mins by hot plate test (reference value: 14.9 +/- 1.1 secs); type: functional; in short: as §2
Mus musculus [5] = assay: Antihyperalgesic activity against streptozotocin-induced hyperalgesia in Swiss albino mouse […] assessed as licking latency time at 30 mg/kg, po after 30 mins by hot plate test (reference value: 10.4 +/- 0.8 secs); type: functional
Mus musculus [6] = assay: Antihyperalgesic activity Swiss albino mouse […] assessed as licking latency time at 30 mg/kg, po after 30 mins by hot plate test (reference value: 14.9 +/- 1.1 secs); type: functional; in short: as §2
Mus musculus [7] = assay: Antihyperalgesic activity against streptozotocin-induced hyperalgesia in Swiss albino mouse […] assessed as licking latency time at 30 mg/kg, po after 15 mins by hot plate test (reference value: 10.4 +/- 0.8 secs); type: functional
Mus musculus [8] = assay: Antihyperalgesic activity Swiss albino mouse […] assessed as licking latency time at 30 mg/kg, po after 15 mins by hot plate test (reference value: 14.9 +/- 1.1 secs); type: functional; in short: as §2
Mus musculus [9] = assay: Anxiolytic-like activity in Swiss albino mouse at 10 mg/kg, po after 30 mins by light/dark box test; type: functional, organism-based; parameters: dose 10 mg/kg
In short: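 Male Swiss mice tested in a two-compartment light/dark box. Transfers between compartments and time spent in the lit side recorded. Compound given po 30 min before testing, in 10 ml/kg; flumazenil given i.p. for antagonism; 8 mice per group.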

[10] = Displacement of [3H]Ro151788 from GABA(A)/BzR in bovine cerebral cortex membrane; type: cell membranes, Bos taurus; in short: as §1
Mus musculus [11] = assay: Analgesic activity in Swiss albino mouse abdominal constriction model assessed as decrease in number of acetic acid-induced writhing at 10 to 30 mg/kg, po after 30 mins; type: functional, organism-based; conditions: Abdomen
In short: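 Male Swiss albino mice (23–30 g). Compounds given po in 1% CMC vehicle 30 min before the test. Acetic acid 0.6% injected i.p. at 10 ml/kg. Stretching movements were counted for 10 min, starting 5 min after the acetic acid injection. 8–15 mice per group.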

Mus musculus [12] = assay: Anticonvulsant activity in Swiss albino mouse […] assessed as protection against intraperitoneally administered pentylenetetrazol-induced seizures at 30 mg/kg, po after 30 mins; type: functional
In short: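 Male Swiss albino mice. Compounds given po and PTZ 90 mg/kg injected 30 min later; PTZ was dissolved in 0.9% NaCl saline. Clonic generalized convulsions were recorded over 30 min. Each value is the mean of 10 mice. The methods give the PTZ route as s.c. and the table footnote gives it as ip.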

Rattus norvegicus [13] = assay: Antinociceptive activity in Sprague-Dawley rat mononeuropathy pain model assessed as increase in injured paw pressure at 3 mg/kg, po after 45 mins by paw pressure test relative to non-treated control; type: functional
In short: (§3)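 Chronic constriction injury: loose ligatures placed on the common sciatic nerve under chloral hydrate; contralateral sham dissection. Tested 14 days after surgery. Paw pressure applied at 32 g/s; threshold taken as the force causing the first struggle; cut-off 250 g; pretest outliers (<40 g or >75 g) excluded. Oral dosing in 10 ml/kg; read at 15, 30 and 45 min; compared with a CMC-treated group.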

Rattus norvegicus [14] = assay: Antinociceptive activity in Sprague-Dawley rat mononeuropathy pain model assessed as increase in injured paw pressure at 3 mg/kg, po after 30 mins by paw pressure test relative to non-treated control; type: functional; in short: as §3
Rattus norvegicus [15] = assay: Antinociceptive activity in Sprague-Dawley rat mononeuropathy pain model assessed as increase in injured paw pressure at 3 mg/kg, po after 15 mins by paw pressure test relative to non-treated control; type: functional; in short: as §3
Rattus norvegicus [16] = assay: Toxicity in Sprague-Dawley rat mononeuropathy pain model assessed as effect on contralateral paw pressure at 3 mg/kg, po after 45 mins by paw pressure test; type: organism-based; parameters: dose 3 mg/kg, route oral; conditions: in vivo, 0.75 h
In short: (§4)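 Same sciatic-ligation rat model, 14 days after surgery. Threshold measured on the non-operated contralateral hind paw by analgesimeter at 32 g/s; first-struggle endpoint; 250 g cut-off; pretest rats outside 40–75 g rejected. Compound given po in 10 ml/kg; readings at 15, 30 and 45 min.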

Rattus norvegicus [17] = assay: Toxicity in Sprague-Dawley rat mononeuropathy pain model assessed as effect on contralateral paw pressure at 3 mg/kg, po after 30 mins by paw pressure test; type: organism-based; parameters: dose 3 mg/kg, route oral; conditions: in vivo, 0.5 h; in short: as §4
Rattus norvegicus [18] = assay: Toxicity in Sprague-Dawley rat mononeuropathy pain model assessed as effect on contralateral paw pressure at 3 mg/kg, po after 15 mins by paw pressure test; type: organism-based; parameters: dose 3 mg/kg, route oral; conditions: in vivo, 0.25 h; in short: as §4
Rattus norvegicus [19] = assay: Antinociceptive activity in Sprague-Dawley rat mononeuropathy pain model assessed as increase in injured paw pressure at 30 mg/kg, po after 45 mins by paw pressure test relative to non-treated control; type: functional; in short: as §3
Rattus norvegicus [20] = assay: Antinociceptive activity in Sprague-Dawley rat mononeuropathy pain model assessed as increase in injured paw pressure at 30 mg/kg, po after 30 mins by paw pressure test relative to non-treated control; type: functional; in short: as §3
Rattus norvegicus [21] = assay: Antinociceptive activity in Sprague-Dawley rat mononeuropathy pain model assessed as increase in injured paw pressure at 30 mg/kg, po after 15 mins by paw pressure test relative to non-treated control; type: functional; in short: as §3
Rattus norvegicus [22] = assay: Antinociceptive activity in Sprague-Dawley rat mononeuropathy pain model assessed as increase in injured paw pressure at 10 mg/kg, po after 45 mins by paw pressure test relative to non-treated control; type: functional; in short: as §3
Rattus norvegicus [23] = assay: Antinociceptive activity in Sprague-Dawley rat mononeuropathy pain model assessed as increase in injured paw pressure at 10 mg/kg, po after 30 mins by paw pressure test relative to non-treated control; type: functional; in short: as §3
Rattus norvegicus [24] = assay: Antinociceptive activity in Sprague-Dawley rat mononeuropathy pain model assessed as increase in injured paw pressure at 10 mg/kg, po after 15 mins by paw pressure test relative to non-treated control; type: functional; in short: as §3
Rattus norvegicus [25] = assay: Toxicity in Sprague-Dawley rat mononeuropathy pain model assessed as effect on contralateral paw pressure at 30 mg/kg, po after 45 mins by paw pressure test; type: organism-based; parameters: dose 30 mg/kg, route oral; conditions: in vivo, 0.75 h; in short: as §4
Rattus norvegicus [26] = assay: Toxicity in Sprague-Dawley rat mononeuropathy pain model assessed as effect on contralateral paw pressure at 30 mg/kg, po after 30 mins by paw pressure test; type: organism-based; parameters: dose 30 mg/kg, route oral; conditions: in vivo, 0.5 h; in short: as §4
Rattus norvegicus [27] = assay: Toxicity in Sprague-Dawley rat mononeuropathy pain model assessed as effect on contralateral paw pressure at 30 mg/kg, po after 15 mins by paw pressure test; type: organism-based; parameters: dose 30 mg/kg, route oral; conditions: in vivo, 0.25 h; in short: as §4
Rattus norvegicus [28] = assay: Toxicity in Sprague-Dawley rat mononeuropathy pain model assessed as effect on contralateral paw pressure at 10 mg/kg, po after 45 mins by paw pressure test; type: organism-based; parameters: dose 10 mg/kg, route oral; conditions: in vivo, 0.75 h; in short: as §4
Rattus norvegicus [29] = assay: Toxicity in Sprague-Dawley rat mononeuropathy pain model assessed as effect on contralateral paw pressure at 10 mg/kg, po after 30 mins by paw pressure test; type: organism-based; parameters: dose 10 mg/kg, route oral; conditions: in vivo, 0.5 h; in short: as §4
Rattus norvegicus [30] = assay: Toxicity in Sprague-Dawley rat mononeuropathy pain model assessed as effect on contralateral paw pressure at 10 mg/kg, po after 15 mins by paw pressure test; type: organism-based; parameters: dose 10 mg/kg, route oral; conditions: in vivo, 0.25 h; in short: as §4

For [O-][n+]1nc2c(I)cnn2c2cc(NCc3ccccc3)ccc21, which inhibition (Bos taurus) is on record?
The inhibition was > 80%.

And the Time (Mus musculus [1])?
The Time was 17.9 s.

And the Time (Mus musculus [2])?
Its Time is 16.3 s.

What about the Time (Mus musculus [3]) of the same molecule?
Its Time is 17.3 s.

What about the Time (Mus musculus [4]) of the same molecule?
The Time was 15.8 s.

And the Time (Mus musculus [5])?
The Time was 16.4 s.

And the Time (Mus musculus [6])?
Its Time is 16.9 s.

And the Time (Mus musculus [7])?
The Time was 16.6 s.

What about the Time (Mus musculus [8]) of the same molecule?
Its Time is 16.3 s.

What about the Activity (Mus musculus [9]) of the same molecule?
Its Activity is “Active”.

What about the Ki [10] of the same molecule?
Its Ki is 0.109 nM.

What about the Activity (Mus musculus [11]) of the same molecule?
Its Activity is “inactive”.

And the Activity (Mus musculus [12])?
The Activity was 10%.

What about the Activity (Rattus norvegicus [13]) of the same molecule?
The Activity was 31.2 g.

And the Activity (Rattus norvegicus [14])?
The Activity was 33.8 g.

And the Activity (Rattus norvegicus [15])?
The Activity was 41.4 g.

And the Activity (Rattus norvegicus [16])?
Its Activity is 60.7 g.

What about the Activity (Rattus norvegicus [17]) of the same molecule?
The Activity was 59.5 g.

And the Activity (Rattus norvegicus [18])?
The Activity was 62.3 g.

What about the Activity (Rattus norvegicus [19]) of the same molecule?
Its Activity is 38.1 g.

And the Activity (Rattus norvegicus [20])?
The Activity was 42.3 g.

What about the Activity (Rattus norvegicus [21]) of the same molecule?
Its Activity is 46.4 g.

And the Activity (Rattus norvegicus [22])?
Its Activity is 36.7 g.

What about the Activity (Rattus norvegicus [23]) of the same molecule?
The Activity was 44.8 g.

What about the Activity (Rattus norvegicus [24]) of the same molecule?
The Activity was 49.5 g.

What about the Activity (Rattus norvegicus [25]) of the same molecule?
Its Activity is 62.2 g.

What about the Activity (Rattus norvegicus [26]) of the same molecule?
The Activity was 58.9 g.

And the Activity (Rattus norvegicus [27])?
The Activity was 61.7 g.

What about the Activity (Rattus norvegicus [28]) of the same molecule?
The Activity was 61.2 g.

What about the Activity (Rattus norvegicus [29]) of the same molecule?
Its Activity is 61.5 g.

And the Activity (Rattus norvegicus [30])?
Its Activity is 64.8 g.

Source: ChEMBL document CHEMBL2176871, “Development of ligands at γ-aminobutyrric acid type A (GABAA) receptor subtype as new agents for pain relief” (Bioorg Med Chem, 2011)
